Here are results for 22 molecules from ChEMBL document CHEMBL1135990, “Design of selective thrombin inhibitors based on the (R)-Phe-Pro-Arg sequence” (J Med Chem, 2002).

For series [1], the target named is T1, Prothrombin (Homo sapiens, UniProt P00734). In words: Percentage inhibition against of human thrombin at dose of 10 X E-6 M.
Series [2] concerns the target T2, Serine protease 1 (Homo sapiens, UniProt P07477). The series is described as follows: Percentage inhibition against human trypsin at dose of 10 X E-5 M.
The target in series [3] is T2, Serine protease 1. In words: In vitro inhibition of human trypsin. The procedure, abridged: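 Human pancreatic trypsin, chromogenic substrate S2222, 50 mM HEPES/150 mM NaCl pH 8.0. Kinetic assay over 15 min after starting with substrate at four concentrations. Ki taken from 1/V versus 1/S plot.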
For series [4], the target named is T1, Prothrombin. The series is described as follows: In vitro inhibition of human thrombin.
The target of series [5] is T1, Prothrombin. The series is described as follows: Percentage inhibition against human thrombin at dose of 10 X E-6 M.
The target of series [6] is T2, Serine protease 1. The series is described as follows: Percentage inhibition against human trypsin at dose of 10 X E-4 M.
Series [7] is described as follows: Oral bioavailability in Beagle dogs after Per oral administration at dose of 50(mg/kg). The format is ADME, organism-based, Canis lupus familiaris. The following applies: dog, in vivo, 10 mg/kg, in the assay text read “10(mg/kg)” for “50(mg/kg)”. The procedure, abridged:
(§1)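 Oral bioavailability: compound in water given by gavage to male Sprague–Dawley rats (n = 3 per sampling time) and Beagle dogs (n = 2). Plasma collected into lithium heparin (dog saphenous cannula, conscious; rat vena cava under halothane). Drug quantified by LCMS, compared with iv saline dosing; parameters from computational PK analysis.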

The nature of series [8]: Volume of distribution in Male Sprague-Dawley rats after intravenous administration at a dose of 10 mg/kg. The format is ADME, organism-based. Further details: dose 10 mg/kg, route intravenous. The following applies: rat, in vivo, read-out: Volume. The procedure, abridged: (§2)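 PK: male Sprague–Dawley rats (n = 3 per sampling time) given saline solution as rapid iv bolus via caudal vein; Beagle dogs (n = 2) given constant-rate iv infusion over 15 min via saphenous vein. Plasma collected into lithium heparin; drug measured by LCMS with internal standard after solid-phase extraction at pH 6.0. Parameters derived by computational PK analysis.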

Series [9] is described as follows: Alpha-elimination half-life in Beagle dogs after intravenous administration at a dose of 1 mg/kg. The following applies: dog, in vivo.
Series [10] can be described thus: Volume of distribution in Beagle dogs after intravenous administration at a dose of 1 mg/kg. The following applies: dog, in vivo.
Series [11] is described as follows: Beta-elimination half-life in Beagle dogs after intravenous administration at a dose of 1 mg/kg. The following applies: dog, in vivo.
Series [12] can be described thus: Oral bioavailability in rat (Sprague-Dawley) (male) (dose 50 mg/kg p.o.). The format is ADME, organism-based. The following applies: in vivo. The procedure, abridged: as §1
Series [13] in a line: Plasma clearance in Male Sprague-Dawley rats after intravenous administration at a dose of 10 mg/kg. The format is ADME, organism-based. On the set-up: dose 10 mg/kg, route intravenous. The following applies: rat. Put shortly: as §2
The nature of series [14]: Plasma clearance in Beagle dogs after intravenous administration at a dose of 1 mg/kg. The following applies: dog.
A short description of series [15]: Beta-elimination half-life in Male Sprague-Dawley rats after intravenous administration at a dose of 10 mg/kg. The format is ADME, organism-based. On the set-up: dose 10 mg/kg, route intravenous. The following applies: rat, in vivo. The procedure, abridged: as §2
Series [16] can be described thus: Alpha-elimination half-life in Male Sprague-Dawley rats after intravenous administration at a dose of 10 mg/kg. The format is ADME, organism-based. On the set-up: dose 10 mg/kg, route intravenous. The following applies: rat, in vivo. The procedure, abridged: as §2
In series [17] the target is T3, Coagulation factor VII (Homo sapiens) (UniProt P08709).
T3 sequence (whole entry): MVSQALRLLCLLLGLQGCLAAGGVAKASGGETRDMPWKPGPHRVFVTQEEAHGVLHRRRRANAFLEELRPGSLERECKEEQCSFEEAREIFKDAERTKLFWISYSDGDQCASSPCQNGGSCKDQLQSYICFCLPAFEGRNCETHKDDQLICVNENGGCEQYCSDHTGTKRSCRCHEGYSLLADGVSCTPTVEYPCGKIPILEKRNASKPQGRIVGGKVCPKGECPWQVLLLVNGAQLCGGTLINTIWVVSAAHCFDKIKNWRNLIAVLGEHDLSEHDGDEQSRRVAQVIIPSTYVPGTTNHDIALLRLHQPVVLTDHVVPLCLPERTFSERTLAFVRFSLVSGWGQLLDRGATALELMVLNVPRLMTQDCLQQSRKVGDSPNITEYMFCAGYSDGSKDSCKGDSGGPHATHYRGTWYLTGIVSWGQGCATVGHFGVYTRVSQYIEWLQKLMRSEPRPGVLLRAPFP
In words: Percentage inhibition of Coagulation factor VIIa (FVIIa) at a concentration of 10 X E-4 M from human plasma. The format is cell-free. Put shortly:
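Human plasma FVIIa, 0.06 μg/mL final, plus recombinant tissue factor at 0.12 μg/mL final; substrate N-methylsulfonyl-D-Phe-Pro-Arg-pNA. Buffer 50 mM TRIS/100 mM NaCl pH 7.5. Compound preincubated with enzyme 15 min at room temperature, then substrate added; 30 min at 30 °C; OD 405 nm; percentage inhibition from triplicates.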

Another series concerns the target Coagulation factor X (Bos taurus, UniProt P00743). In words: Inhibitory effect on Coagulation factor Xa (FXa) from bovine plasma. The format is cell-free. The procedure, abridged:
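Bovine plasma FXa, 0.02 U/mL final, with S2222 at 0.2 mM final, in 50 mM HEPES/150 mM NaCl pH 7.5. Aqueous compound dilutions preincubated with enzyme 15 min at room temperature, then substrate added; OD 405 nm read after 30 min at 30 °C. IC50 from triplicate eight-concentration curves; Ki via Cheng–Prusoff using substrate Km.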

In series [18] the target is T2, Serine protease 1. In words: Percentage inhibition effect human trypsin at dose of 10 X E-4 M.
Series [19] deals with T1, Prothrombin. In words: Percentage inhibition effect of human thrombin at dose of 10 X E-6 M.
Series [20] can be described thus: Volume of distribution in Beagle dogs after intravenous administration at a dose of 1 mg/kg. The format is ADME, organism-based, Canis lupus familiaris. On the set-up: dose 1 mg/kg, route intravenous. The following applies: dog, in vivo, read-out: Volume. Put shortly:
as §2

Series [21] can be described thus: Oral bioavailability in Beagle dogs after Per oral administration at dose of 2(mg/kg). The following applies: dog, in vivo. The format is ADME, organism-based, Canis lupus familiaris. The procedure, abridged:
as §1

Series [22] can be described thus: Plasma clearance in Beagle dogs after intravenous administration at a dose of 1 mg/kg. The format is ADME, organism-based, Canis lupus familiaris. On the set-up: dose 1 mg/kg, route intravenous. The following applies: dog. The procedure, abridged: as §2
A short description of series [23]: Beta-elimination half-life in Beagle dogs after intravenous administration at a dose of 1 mg/kg. The format is ADME, organism-based, Canis lupus familiaris. On the set-up: dose 1 mg/kg, route intravenous. The following applies: dog, in vivo. The procedure, abridged: as §2

T2 sequence (P07477 whole entry): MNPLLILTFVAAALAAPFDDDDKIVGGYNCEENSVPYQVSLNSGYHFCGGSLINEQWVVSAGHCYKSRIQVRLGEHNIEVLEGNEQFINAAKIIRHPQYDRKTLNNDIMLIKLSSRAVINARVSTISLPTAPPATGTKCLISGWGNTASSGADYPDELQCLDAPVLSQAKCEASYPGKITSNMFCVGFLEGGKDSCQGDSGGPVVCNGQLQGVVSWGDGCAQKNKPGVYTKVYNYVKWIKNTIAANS
Coagulation factor X, sequence (P00743 41-180 limits assumed): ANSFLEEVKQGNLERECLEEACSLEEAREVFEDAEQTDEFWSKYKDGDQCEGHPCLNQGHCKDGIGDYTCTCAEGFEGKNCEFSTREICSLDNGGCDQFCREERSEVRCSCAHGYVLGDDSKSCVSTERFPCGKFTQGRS
Coagulation factor X, sequence (P00743 234-492 limits assumed): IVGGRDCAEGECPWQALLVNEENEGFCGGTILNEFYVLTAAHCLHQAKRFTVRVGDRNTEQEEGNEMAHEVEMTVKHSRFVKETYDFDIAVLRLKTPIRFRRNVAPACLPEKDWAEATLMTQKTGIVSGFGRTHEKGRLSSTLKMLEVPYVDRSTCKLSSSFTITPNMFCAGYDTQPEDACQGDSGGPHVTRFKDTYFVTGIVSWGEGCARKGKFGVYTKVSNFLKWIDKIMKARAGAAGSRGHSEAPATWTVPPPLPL

As to `N=C(N)N1CCC(OCCC2CCCCN2C(=O)[C@H](CC(=O)O)NC2CCOCC2)CC1` (stereo partly specified), the inhibition against Prothrombin [1] is 42%; on Serine protease 1 [2] it was 23%.

For `N=C(N)N1CCC(OCCC2CCCCN2C(=O)[C@H](CC(=O)O)NCC2CCCCC2)CC1` (stereo partly specified), the Ki at Serine protease 1 [3] amounted to 1600 nM; at Prothrombin [4], 16 nM.

`N=C(N)N1CCC(OCC[C@@H]2CCCCN2C(=O)[C@H](CC(=O)O)NCc2ccccc2)CC1` gave a Ki on Serine protease 1 [3] of 9200 nM. At Prothrombin [5], this molecule displayed an inhibition of 24%.

With `N=C(N)N1CCC(OCCC2CCCCN2C(=O)[C@@H](Cc2ccccc2)NCC(=O)O)CC1` (stereo partly specified), the figures for the Ki on Serine protease 1 [3] and on Prothrombin [4] were 7900 nM and 370 nM, respectively.

As for `CN(C1CCCOC1)[C@@H](CC(=O)O)C(=O)N1CCCC[C@H]1CCOC1CCN(C(=N)N)CC1` (stereo partly specified), the inhibition against Prothrombin [1] was found to be 16%; against Serine protease 1 [6], 48%.

`CCS(=O)(=O)N[C@H](Cc1ccccc1)C(=O)N1CCC[C@H]1C(=O)NCC1CCN(C(=N)N)CC1` displayed a Ki at Prothrombin [4] of 15 nM.

As to `CN(C1CCCCC1)[C@@H](CC(=O)O)C(=O)N1CCCC[C@H]1CCOC1CCN(C(=N)N)CC1`, the bioavailability is 9% in series [7] and 2% in series [12]. Further, the values for the Vd in [8] and in series [10] were 0.31 L/kg and 0.53 L/kg, respectively. The inhibition constant Ki is 1930 nM on Serine protease 1 [3], 2.17 nM on Prothrombin [4] and 4970 nM at Coagulation factor X. Further, the half-life in series [9] is 9.6 min; in series [11], 60 min; in series [15], 48 min; in series [16], 7.2 min. The figures for the clearance in [13] and in series [14] were 21.2 mL/min/kg and 6.4 mL/min/kg, respectively. This molecule registered an inhibition in [17] of 38.7%.

Consider `CCN(C1CCCCC1)[C@@H](CC(=O)O)C(=O)N1CCCCC1CCOC1CCN(C(=N)N)CC1` (stereo partly specified), for which the figures for the Ki on Serine protease 1 [3] and at Prothrombin [4] were 5000 nM and 16 nM, respectively.

As to `N=C(N)N1CCC(OCC[C@@H]2CCCCN2C(=O)[C@H](CC(=O)O)NC2CCCCCC2)CC1`, the Ki on Serine protease 1 [3] came to 700 nM; on Prothrombin [4], 1.1 nM.

As to `N=C(N)N1CCC(OCCC2CCCCN2C(=O)[C@@H](CC2CCCCC2)NCC(=O)O)CC1` (stereo partly specified), the Ki stood at 370 nM at Serine protease 1 [3] and 0.96 nM at Prothrombin [4].

On to `N=C(N)N1CCC(OCCC2CCCCN2C(=O)[C@H](CC(=O)O)NC2CCCC2)CC1` (stereo partly specified), for which the Ki amounted to 5000 nM on Serine protease 1 [3] and 32 nM on Prothrombin [4].

Turning to `N=C(N)N1CCC(OCCC2CCCCN2C(=O)[C@H](CC(=O)O)NC2CCCCCCC2)CC1` (stereo partly specified), the Ki on Serine protease 1 [3] was determined as 720 nM; at Prothrombin [4], 1.3 nM.

For `CN(C)CCN(C1CCCCC1)[C@@H](CC(=O)O)C(=O)N1CCCCC1CCOC1CCN(C(=N)N)CC1` (stereo partly specified), the inhibition on Serine protease 1 [18] and against Prothrombin [19] was 0% throughout.

On to `N=C(N)c1ccc(OCC[C@H]2CCCCN2C(=O)[C@@H](CC2CCCCC2)NCC(=O)O)cc1`, for which the Ki on Serine protease 1 [3] was determined as 7300 nM; at Prothrombin [4], 120 nM.

Turning to `N=C(N)c1ccc(OCC[C@@H]2CCCCN2C(=O)[C@@H](CC2CCCCC2)NCC(=O)O)cc1`, the Ki on Serine protease 1 [3] came to 89 nM; at Prothrombin [4], 0.37 nM.

For the molecule `CC1=CCN(C(=O)[C@H](Cc2cccc(C(=N)N)c2)NS(=O)(=O)c2ccc3c(c2)CCN(C)CC3)[C@@H](C(=O)O)C1`, the Vd in [8] is 0.6 L/kg; in series [20], 0.53 L/kg. Further, the values for the bioavailability in [12] and in [21] were 16% and 37%, respectively. In addition, the clearance in series [13] stood at 11 mL/min/kg; in [22], 6.9 mL/min/kg. Further, the half-life is 54 min in series [23] and 48 min in series [15].

Take `CCC(CC)N[C@@H](CC(=O)O)C(=O)N1CCCC[C@H]1CCOC1CCN(C(=N)N)CC1`: the Ki on Serine protease 1 [3] is 1400 nM; at Prothrombin [4], 9.8 nM.

Take `CN(C1CCCCCC1)[C@@H](CC(=O)O)C(=O)N1CCCC[C@H]1CCOC1CCN(C(=N)N)CC1`: the inhibitory constant (Ki) at Serine protease 1 [3] was determined as 810 nM; at Prothrombin [4], 0.53 nM.

Consider `CN(C1CCC=CCC1)[C@@H](CC(=O)O)C(=O)N1CCCC[C@H]1CCOC1CCN(C(=N)N)CC1`, for which the Ki at Serine protease 1 [3] amounted to 1100 nM; at Prothrombin [4] it was 0.8 nM.

As for `CN1CCC(N[C@@H](CC(=O)O)C(=O)N2CCCC[C@H]2CCOC2CCN(C(=N)N)CC2)CC1`, the Ki at Serine protease 1 [3] came out at 4800 nM; at Prothrombin [4], 90 nM.

Turning to `CN(C1CCCCC1)[C@@H](CCC(=O)O)C(=O)N1CCCC[C@H]1CCOC1CCN(C(=N)N)CC1`, the results for the Ki on Serine protease 1 [3] and on Prothrombin [4] were 550 nM and 1.8 nM, respectively.

With `N=C(N)N1CCC(OCCC2CCCCN2C(=O)[C@H](CC(=O)O)NC2CCCCC2)CC1` (stereo partly specified), the Ki on Serine protease 1 [3] is 2900 nM; on Prothrombin [4], 7.1 nM.
